The test system of data set [1] is HSC-6. The experiment in a line: Antimigratory activity against human HSC-6 cells assessed as reduction in cell migration at 10 uM for 4 days by transwell assay. Type of data set: functional, cell-based. The conditions noted are these: time 4.0 day. The procedure, abridged: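 Transwell migration and invasion with 8-μm pore inserts. HSC6 or SCC25 cells, including lines stably overexpressing Flag-Twist1, treated at 10 μM for 4 days. Mean ± SD of three independent experiments, one-way ANOVA.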

Data set [2] deals with Protein arginine N-methyltransferase 5 (Homo sapiens) (UniProt O14744). The experiment in a line: Inhibition of PRMT5 in human HSC-6 cells over expressing Twist1 assessed as increase in N-cadherin protein level at 10 uM incubated for 4 days by immunoblot analysis. The conditions noted are these: time 4.0 day. Type of data set: cell-based. The method in brief:
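HSC6 cells stably overexpressing Flag-Twist1, with or without 10 μM for 4 days. Twist1, N-cadherin and E-cadherin proteins detected by immunoblot.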
Background: A western blot detects proteins with antibodies after separation by electrophoresis.

The test system of data set [3] is Squamous carcinoma cell line. Put plainly: Antitumor activity against human squamous carcinoma cells in BALB/c nude PDX xenograft mouse assessed as tumor volume at 30 mg/kg. The format is functional, organism-based. The procedure, abridged:
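PDX: tongue squamous carcinoma tissue minced into 1∼2 mm3 pieces and passaged in BALB/c nude mice. P2 tissue implanted subcutaneously into 4-week-old mice, randomised at 50 mm3 tumour size to control or 30 mg/kg (n = 6 each). Volume change followed, and Ki-67 IHC quantified. Mean ± SD, Student's t test.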

Data set [4] has as its target Protein arginine N-methyltransferase 5 (Homo sapiens) (UniProt O14744). The experiment in a line: Inhibition of PRMT5 in human HSC-6 cells assessed as reduction in H3R8me2 protein expression at 10 uM incubated for 4 days by western blot analysis. Type of data set: cell-based. The conditions noted are these: time 4.0 day.
For data set [5] the target is unchanged. Put plainly: Inhibition of PRMT5 in human SCC-25 cells assessed as reduction in H4R3me2 protein expression at 10 uM incubated for 4 days by western blot analysis. The format is cell-based. The conditions noted are these: time 4.0 day.
Data set [6] has the same target. The experiment in a line: Inhibition of PRMT5 in human SCC-25 cells assessed as reduction in set1 occupancy in Twist1 promoter region at 10 uM incubated for 4 days by Chip-qPCR analysis. Type of data set: cell-based. The conditions noted are these: time 4.0 day. The method in brief:
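SCC25 cells exposed to inhibitor at 10 μM for 4 days. ChIP used a commercial kit with anti-WDR5 or anti-Set1 (1:50), and binding at the Twist1 promoter was quantified by qPCR. Mean ± SD of three independent experiments, Student's t test.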
On the technique in general: Real-time PCR tracks product formation cycle by cycle.

The subject of data set [7] is Rattus norvegicus. Put plainly: Antitumor activity against 4-Nitroquinoline-1-Oxide induced cancer Sprague-Dawley rat carcinogenic model assessed as cancer area of tongue tissue at 30 mg/kg, iv administered on week 12 and measured on week 22 (reference value: 80%). Type of data set: functional. The conditions noted are these: time 10 weeks.
Data set [8] concerns the target Protein arginine N-methyltransferase 5 (Homo sapiens) (UniProt O14744). Put plainly: Inhibition of PRMT5 in human SCC-25 cells assessed as reduction in Twist1 mRNA expression at 10 uM incubated for 4 days by RT-qPCR analysis. Type of data set: cell-based. The conditions noted are these: time 4.0 day. The method in brief: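 HSC6 or SCC25 cells exposed to 10 μM for 4 days. Twist1 mRNA measured by quantitative RT-PCR. Mean ± SD of three independent experiments, Student's t test.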

Data set [9] has as its system HSC-6. Put plainly: Antitumor activity against human HSC-6 cells xenografted in BALB/c nude mouse assessed as reduction in number of Twist1 positive cells at 30 mg/kg by IHC staining. The format is functional, organism-based. The procedure, abridged: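 HSC6 subcutaneous xenograft: 6 × 10^7 cells into the back of 4-week-old BALB/c nude mice, dosed at 15 or 30 mg/kg. IHC with Ki67 1:400 or Twist1 1:250. Percent positive cells from 5 random fields per sample. Student's t test; Twist1 groups n = 6/6.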
Background: Xenograft models place foreign cells or tissue in a host animal.

Data set [10] addresses Protein arginine N-methyltransferase 5 (Homo sapiens) (UniProt O14744). The experiment in a line: Inhibition of PRMT5 in human SCC-25 cells assessed as increase in E-cadherin protein expression level at 10 uM incubated for 4 days by western blot analysis. The format is cell-based. The conditions noted are these: time 4.0 day. The procedure, abridged:
(§1)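 HSC6 or SCC25 cells treated with 10 μM for 4 days. E-cadherin, N-cadherin and Twist1 proteins detected by immunoblot.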

For data set [11], the system named is Rattus norvegicus. The experiment in a line: Antitumor activity against 4-Nitroquinoline-1-Oxide induced cancer Sprague-Dawley rat carcinogenic model assessed as normal area of tongue tissue at 30 mg/kg, iv administered on week 12 and measured on week 22 (reference value: 6.7%). The format is functional. The conditions noted are these: time 10 weeks.
In data set [12] the test system is SCC-25. The experiment in a line: Antimigratory activity against human SCC-25 cells assessed as reduction in cell migration after 48 hrs incubated for 48 hrs by transwell assay. The format is functional, cell-based.
Data set [13] concerns Rattus norvegicus. The experiment in a line: Antitumor activity against 4-Nitroquinoline-1-Oxide induced cancer Sprague-Dawley rat carcinogenic model assessed as dysplasia area of tongue tissue at 30 mg/kg, iv administered on week 12 and measured on week 22 (reference value: 13.3%). Type of data set: functional. The conditions noted are these: time 10 weeks.
Data set [14] has as its target Protein arginine N-methyltransferase 5 (Homo sapiens) (UniProt O14744). Put plainly: Inhibition of PRMT5 in human HSC-6 cells assessed as reduction in Twist1 protein expression at 10 uM incubated for 4 days by western blot analysis. Type of data set: cell-based. The conditions noted are these: time 4.0 day. The method in brief: as §1
For data set [15] the target is unchanged. Put plainly: Inhibition of PRMT5 in human SCC-25 cells assessed as reduction in H3R8me2 protein expression at 10 uM incubated for 4 days by western blot analysis. The conditions noted are these: time 4.0 day. Type of data set: cell-based.
Data set [16] shares this target. Put plainly: Inhibition of PRMT5 in human SCC-25 cells assessed as reduction in H3R2me2 protein expression at 10 uM incubated for 4 days by western blot analysis. The format is cell-based. The conditions noted are these: time 4.0 day.
Data set [17] concerns Rattus norvegicus. The experiment in a line: Antitumor activity against 4-Nitroquinoline-1-Oxide induced cancer Sprague-Dawley rat carcinogenic model assessed as reduction in lesion area of tongue tissue at 30 mg/kg, iv administered on week 12 and measured on week 22. The format is functional, organism-based. The conditions noted are these: time 10.0 weeks.
Data set [18] deals with Rattus norvegicus. Put plainly: Antitumor activity against 4-Nitroquinoline-1-Oxide induced cancer Sprague-Dawley rat carcinogenic model assessed as reduction in number of Twist1 positive cells at 30 mg/kg, iv administered on week 12 and measured on week 22 by IHC assay. Type of data set: functional, organism-based. The conditions noted are these: time 10.0 weeks. The procedure, abridged:
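4NQO-induced SD rat tongue lesions (0.002% 4NQO in drinking water for 12 weeks; tail-vein 30 mg/kg from week 12; killed at week 22). IHC with Twist1 antibody 1:250. Percentage of positive cells from 5 random fields per sample. Groups n = 11/6, mean ± SD, Student's t test.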

Data set [19] in a line: Toxicity in BALB/c nude mouse xenografted with human HSC6 cells assessed as effect on liver morphology at 15 to 30 mg/kg. The format is organism-based. The conditions noted are these: in vivo, dose 15-30 mg/kg. The method in brief: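 Subcutaneous xenograft in 4-week-old BALB/c nude mice given 6 × 10^7 HSC6 cells into the back. Groups were control, 15 mg/kg and 30 mg/kg. Body weight was monitored and major organs were examined for toxicity.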

Data set [20] in a line: Toxicity in BALB/c nude mouse xenografted with human squamous carcinoma cells assessed as effect on body weight at 30 mg/kg. The format is organism-based. The conditions noted are these: in vivo.
The subject of data set [21] is HSC-6. Put plainly: Antiproliferative activity against human HSC-6 cells assessed as reduction in colony formation at 0.5 to 5 uM after 10 to 14 days […]. The format is functional, cell-based. The conditions noted are these: dose 0.5-5 µM, time 10-14 day. The method in brief:
(§2)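 Colony formation: cells dispersed to single cells and seeded at 500 cells/well in 6-well plates. Grown 10–14 days until macroscopic clones appeared, then formaldehyde-fixed and crystal violet-stained. Clone formation rate from clones counted by eye.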

Data set [22] concerns SCC-25. Put plainly: Antiproliferative activity against human SCC-25 cells assessed as reduction in colony formation at 0.5 to 5 uM after 10 to 14 days […]. Type of data set: functional, cell-based. The conditions noted are these: dose 0.5-5 µM, time 10-14 day. The method in brief: as §2

Molecules are shown by their SMILES. Activity calls are given as the source filed them. The calls are words filed in the database; no cut-off is given here.

Sequence of Protein arginine N-methyltransferase 5 (Homo sapiens) (O14744 whole entry): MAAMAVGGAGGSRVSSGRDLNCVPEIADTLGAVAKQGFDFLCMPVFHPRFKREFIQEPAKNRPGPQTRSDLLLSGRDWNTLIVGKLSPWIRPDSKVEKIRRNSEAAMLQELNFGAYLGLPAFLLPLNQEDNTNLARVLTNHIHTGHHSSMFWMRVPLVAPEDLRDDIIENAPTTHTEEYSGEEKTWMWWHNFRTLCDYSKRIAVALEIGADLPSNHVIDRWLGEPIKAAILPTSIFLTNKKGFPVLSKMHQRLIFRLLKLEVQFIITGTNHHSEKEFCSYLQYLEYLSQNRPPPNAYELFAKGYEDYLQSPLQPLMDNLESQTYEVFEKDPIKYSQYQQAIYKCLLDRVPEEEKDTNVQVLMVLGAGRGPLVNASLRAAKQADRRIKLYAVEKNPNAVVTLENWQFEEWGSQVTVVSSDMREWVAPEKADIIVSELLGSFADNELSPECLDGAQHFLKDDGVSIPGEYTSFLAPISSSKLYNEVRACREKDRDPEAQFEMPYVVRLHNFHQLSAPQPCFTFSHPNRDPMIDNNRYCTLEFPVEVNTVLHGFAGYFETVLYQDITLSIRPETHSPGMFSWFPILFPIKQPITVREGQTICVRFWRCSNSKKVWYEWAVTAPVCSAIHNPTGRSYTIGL

Turning to `O=C(NC[C@H](O)CN1CCc2ccccc2C1)c1cc(NC2COC2)ncn1`, the result (with HSC-6 [1]; in data set [3]; with HSC-6 [9]; with SCC-25 [12]; with Rattus norvegicus [17]; in the data set on Rattus norvegicus [18]) was Active. The result in the data set on HSC-6 [21] and with SCC-25 [22] was Active. Further, in data set [2], the inhibition entry was “inactive”. Also, the inhibition entry in [4], in data set [5], in [6], in [8], in [10] and in [14] was “Active” in each case. In addition, the inhibition result in data set [15] and in data set [16] was “Active” in each case. Besides, the Activity in the data set on Rattus norvegicus [7] is listed as 46.2%; with Rattus norvegicus [11], 38.5%; with Rattus norvegicus [13], 15.4%; in [19], “Non-Toxic”; in data set [20], “Non-Toxic”.

(Values after ChEMBL document CHEMBL5712918, “Targeting methyltransferase PRMT5 retards the carcinogenesis and metastasis of HNSCC via epigenetically inhibiting Twist1 transcription” (Neoplasia, 2020).)
